Calls of active or inactive are those of the source. The rule behind the calls is not given here.
What was measured:
[1] = Toxicity in neonatal foreskin fibroblasts; assay type: ADME, cell-based; conditions: Fibroblast
Plasmodium falciparum [2] = assay: Antimalarial activity against chloroquine-resistant Plasmodium falciparum Dd2 infected in O+ human erythrocytes by [3H]hypoxanthine incorporation assay; assay type: functional, organism-based
Outline: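 Parasites cultured in O+ human erythrocytes in RPMI 1640 with 10% heat-inactivated human serum. Synchronous ring-stage infected cells were set at 0.25% parasitemia and 2.5% hematocrit, and growth was measured by [3H]hypoxanthine incorporation. IC50 was taken against DMSO controls by linear interpolation of inhibition curves. Chloroquine served as the internal control. Triplicate wells, at least four separate occasions.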

[3] = Selectivity index, ratio of IC50 for neonatal foreskin fibroblasts to IC50 for chloroquine-resistant Plasmodium falciparum Dd2
[4] = Selectivity index, ratio of IC50 for human WI38 cells to IC50 for chloroquine-resistant Plasmodium falciparum Dd2
[5] = Toxicity in breast fibroblasts; assay type: cell-based; conditions: Fibroblast
Plasmodium falciparum [6] = assay: Antimalarial activity against chloroquine-sensitive Plasmodium falciparum 3D7 infected in O+ human erythrocytes by [3H]hypoxanthine incorporation assay; assay type: functional, organism-based; conditions: 3D7, 3 h
[7] = Toxicity in human WI38 cells; assay type: cell-based, WI-38
[8] = Selectivity index, ratio of IC50 for human WI38 cells to IC50 for chloroquine-sensitive Plasmodium falciparum 3D7
[9] = Selectivity index, ratio of IC50 for neonatal foreskin fibroblasts to IC50 for chloroquine-sensitive Plasmodium falciparum 3D7
Plasmodium falciparum [10] = assay: Antimalarial activity against chloroquine-resistant Plasmodium falciparum W2 infected in O+ human erythrocytes by [3H]hypoxanthine incorporation assay; assay type: functional, organism-based
[11] = Selectivity index, ratio of IC50 for african green monkey (Cercopithecus aethiops) Vero cells to IC50 for chloroquine-sensitive Plasmodium falciparum D6; assay type: toxicity, cell-based; conditions: read-out: Ratio IC50
Plasmodium falciparum [12] = assay: Antimalarial activity against chloroquine-sensitive Plasmodium falciparum D6 infected in O+ human erythrocytes by [3H]hypoxanthine incorporation assay; assay type: functional, organism-based
[13] = Selectivity index, ratio of IC50 for african green monkey (Cercopithecus aethiops) Vero cells to IC50 for chloroquine-resistant Plasmodium falciparum W2; assay type: toxicity, cell-based; conditions: read-out: Ratio IC50
[14] = Toxicity in african green monkey Vero cells; assay type: cell-based; conditions: African green monkey (Chlorocebus sabaeus)
Plasmodium falciparum [15] = assay: Antimalarial activity against Plasmodium falciparum; assay type: functional, organism-based
Outline: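 Dd2 and 3D7 grown in O-positive human erythrocytes, RPMI 1640 with 10% heat-inactivated human serum. Synchronous ring-stage infected cells, 0.25% parasitemia, 2.5% hematocrit; growth read as [3H]hypoxanthine incorporation versus DMSO controls. IC50 taken by linear interpolation of inhibition curves. Chloroquine as internal control; triplicate wells, at least four separate occasions.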

Plasmodium falciparum [16] = assay: Antimalarial activity against Plasmodium falciparum infected in O+ human erythrocytes assessed as reduction in parasites at trophozoites stage at 50 nM after 48 hrs by Giemsa staining based microscopy; assay type: functional, organism-based
Outline: (§1)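 Synchronous Dd2-infected erythrocytes at ring (~18 h postinvasion), trophozoite (~26 h) or schizont (~38 h) stage, starting parasitemia 0.2–1.0%, exposed to 50 or 200 nM; DMSO (<0.05%) vehicle controls. Parasitemia counted on Giemsa-stained thin smears over 2–4 days, at least 1,000 erythrocytes by two counters. 48 h means compared by ANOVA; three independent experiments.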

Plasmodium falciparum [17] = assay: Inhibition of HDAC in Plasmodium falciparum Dd2 infected in O+ human erythrocytes assessed as alteration of histone acetylation at 20 to 500 nM after 3.5 hrs by Westen blot; assay type: organism-based
Outline: (§2)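 Late-trophozoite Dd2-infected erythrocytes (3 x 10^9) treated 3.5 h at 37°C at 20, 100 or 500 nM, DMSO vehicle controls. Saponin lysis, histones acid-extracted in 0.5 M HCl, acetone-precipitated, run on 15% SDS-PAGE (silver stain for loading). Western blot with anti-tetra-acetyl histone H4 antiserum (1:2,000), then HRP anti-rabbit (1:5,000).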

Plasmodium falciparum [18] = assay: Antimalarial activity against Plasmodium falciparum infected in O+ human erythrocytes assessed as reduction in parasites at schizonts stage at 50 nM after 48 hrs by Giemsa staining based microscopy; assay type: functional, organism-based; outline: as §1
Plasmodium falciparum [19] = assay: Antimalarial activity against Plasmodium falciparum infected in O+ human erythrocytes assessed as reduction in parasites at trophozoites stage at 200 nM after 48 hrs by Giemsa staining based microscopy; assay type: functional, organism-based; outline: as §1
Plasmodium falciparum [20] = assay: Antimalarial activity against Plasmodium falciparum infected in O+ human erythrocytes assessed as reduction in parasites at ring stage at 200 nM after 48 hrs by Giemsa staining based microscopy; assay type: functional, organism-based; outline: as §1
Plasmodium falciparum [21] = assay: Antimalarial activity against Plasmodium falciparum infected in O+ human erythrocytes assessed as reduction in parasites at ring stage at 50 nM after 48 hrs by Giemsa staining based microscopy; assay type: functional, organism-based; outline: as §1
Plasmodium falciparum [22] = assay: Antimalarial activity against Plasmodium falciparum infected in O+ human erythrocytes assessed as reduction in parasites at schizonts stage at 200 nM after 48 hrs by Giemsa staining based microscopy; assay type: functional, organism-based; outline: as §1
Plasmodium falciparum [23] = assay: Inhibition of HDAC in Plasmodium falciparum Dd2 infected in O+ human erythrocytes assessed as alteration of histone acetylation at 500 nM after 3.5 hrs by Westen blot; assay type: organism-based; outline: as §2

| SMILES | IC50 [1] [µM] | IC50 (Plasmodium falciparum [2]) [µM] | Ratio IC50 [3] | IC50 (Plasmodium falciparum [6]) [µM] | Ratio IC50 [9] | other results |
| --- | --- | --- | --- | --- | --- | --- |
| CN(C)c1ccc(C(=O)N[C@@H](CSCCCC(=O)NO)C(=O)Nc2ccc(-c3ccccc3)cc2)cc1 | 0.32 | 0.128 | 3 | – | – | – |
| CN(C)c1ccc(C(=O)N[C@@H](CSCCCC(=O)NO)C(=O)NCc2ccccc2)cc1 | 0.35 | 0.169 | 2 | – | – | – |
| Nc1ccccc1NC(=O)c1ccc(CNC(=O)OCc2cccnc2)cc1 [ENTINOSTAT] | – | 7.8 | – | 8.3 | – | selectivity ratio [4]: > 2.6; IC50 [5]: 20 µM; IC50 [7]: > 20 µM; selectivity ratio [8]: > 2.4 |
| O=C(CCCCC[C@H](NC(=O)c1cc2ccccc2[nH]1)C(=O)NCc1ccccc1)NO | 1.26 | 0.063 | 20 | 0.034 | 37 | – |
| CN(C)c1ccc(C(=O)N[C@@H](CCCCCC(=O)NO)C(=O)Nc2cccc3cccnc23)cc1 | 0.57 | 0.071 | 8 | 0.019 | 30 | – |
| CC(C)(C)OC(=O)N[C@@H](CCCCCS)C(=O)NC1CCCC1 | – | 19.9 | – | 15.2 | – | – |
| O=C(CCCCC[C@H](NC(=O)c1ccc(Br)cc1)C(=O)NCc1ccccc1)NO | 5.86 | 0.334 | 17 | 0.091 | 64 | – |
| CN(C)c1ccc(C(=O)N[C@@H](CSCCCC(=O)NO)C(=O)NC2CCCc3ccccc32)cc1 (stereo not given in full) | 2.2 | 0.305 | 7 | – | – | – |
| CC(NC(=O)c1ccccc1/N=C/c1c(O)ccc2ccccc12)c1ccccc1 (stereo not given) [SIRTINOL] | > 25 | 9.1 | 2.7 | 12.9 | 1.9 | – |
| O=C(CCCSC[C@H](NC(=O)c1ccc(Br)cc1)C(=O)NCc1ccccc1)NO | 0.83 | 0.125 | 13 | – | – | – |
| O=C(/C=C\c1ccccc1)N[C@@H](CSCCCC(=O)NO)C(=O)NCc1ccccc1 | 0.8 | 0.339 | 2 | – | – | – |
| O=C(CCCCCCC(=O)NO)NO [SUBEROHYDROXAMIC ACID] | – | – | – | – | – | IC50 (Plasmodium falciparum [10]): 1.78 µM; selectivity ratio [11]: > 21; IC50 (Plasmodium falciparum [12]): 0.94 µM; selectivity ratio [13]: > 21; IC50 [14]: > 20 µM |
| O=C(CCCCC[C@H](NC(=O)OCc1ccccc1)C(=O)Nc1ccc(-c2ccccc2)cc1)NO | 2.2 | 0.105 | 21 | 0.029 | 76 | – |
| O=C(CCCCCCCC(=O)NO)NO [AZELAIC BIS HYDROXAMIC ACID] | – | – | – | – | – | IC50 (Plasmodium falciparum [15]): 3.2 µM |
| O=C(/C=C/c1ccccc1)N[C@@H](CCCCCC(=O)NO)C(=O)Nc1cccc2cccnc12 | 1.24 | 0.039 | 32 | 0.015 | 83 | inhibition (Plasmodium falciparum [16]): Active; inhibition (Plasmodium falciparum [17]): Active; inhibition (Plasmodium falciparum [18]): Active; inhibition (Plasmodium falciparum [19]): Active; inhibition (Plasmodium falciparum [20]): Active; inhibition (Plasmodium falciparum [21]): Active; inhibition (Plasmodium falciparum [22]): Active |
| CC(/C=C/C(=O)NO)=C\[C@@H](C)C(=O)c1ccc(N(C)C)cc1 [TRICHOSTATIN] | 0.2 | 0.008 | 25 | 0.011 | 18 | inhibition (Plasmodium falciparum [23]): Active; inhibition (Plasmodium falciparum [19]): Active; inhibition (Plasmodium falciparum [20]): Active; inhibition (Plasmodium falciparum [22]): Active |
| O=C(/C=C/c1ccccc1)N[C@@H](CCCCCC(=O)NO)C(=O)NCc1ccccc1 | 4.01 | 0.102 | 39 | 0.034 | 118 | – |
| CN(C)c1ccc(NC(=O)[C@H](CSCCCC(=O)NO)NC(=O)c2ccc(N(C)C)cc2)cc1 | 0.6 | 0.048 | 12 | – | – | – |
| O=C(CCCCC[C@H](NC(=O)c1cc2ccccc2[nH]1)C(=O)Nc1cccc2cccnc12)NO | 0.337 | 0.033 | 10 | 0.013 | 26 | inhibition (Plasmodium falciparum [16]): Active; inhibition (Plasmodium falciparum [17]): Active; inhibition (Plasmodium falciparum [18]): Active; inhibition (Plasmodium falciparum [19]): Active; inhibition (Plasmodium falciparum [20]): Active; inhibition (Plasmodium falciparum [21]): Active; inhibition (Plasmodium falciparum [22]): Active |
| O=C(CCCCC[C@H](NC(=O)c1ccc(Br)cc1)C(=O)Nc1ccc(-c2ccccc2)cc1)NO | 0.19 | 0.041 | 5 | 0.022 | 9 | – |
